Values after ≈ are worked out from the molar mass of the structure shown.
Columns and labels:
Cryptococcus neoformans [1] = assay: Antifungal activity against Cryptococcus neoformans H-99 after 72 hrs by broth microdilution method; type: functional; conditions: H-99, 72 h
How it was run: (§1)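 Broth microdilution per CLSI M27-A3 and M38-A2. 1000 cells per well in RPMI (final 100 µL) with two-fold compound dilutions from 0.1 to 50 µg/ml. MIC-50 is the lowest concentration that cuts growth to half the OD of the untreated control. Candida species are clinical strains. A. fumigatus strain is AF-294.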

Cryptococcus neoformans [2] = assay: Antifungal activity against Cryptococcus neoformans JEC-21 after 72 hrs by broth microdilution method; type: functional; conditions: JEC-21, 72 h; how it was run: as §1
Candida albicans = assay: Antifungal activity against Candida albicans CAF-2 after 24 hrs by broth microdilution method; type: functional; conditions: CAF-2, 24 h
How it was run: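 Broth microdilution per CLSI M27-A3: 1000 cells per well in RPMI, two-fold compound dilutions from 0.1 to 50 μg/ml, final volume 100 μL RPMI. MIC-50 is the lowest concentration that inhibits growth to half the OD of the untreated control.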

Nakaseomyces glabratus = assay: Antifungal activity against Candida glabrata after 24 hrs by broth microdilution method; type: functional; how it was run: as §1
Candida tropicalis = assay: Antifungal activity against Candida tropicalis after 24 hrs by broth microdilution method; type: functional; how it was run: as §1
Candida parapsilosis = assay: Antifungal activity against Candida parapsilosis after 24 hrs by broth microdilution method; type: functional; conditions: Lodderomyces parapsilosis; how it was run: as §1
Clavispora lusitaniae = assay: Antifungal activity against Candida lusitaniae after 24 hrs by broth microdilution method; type: functional; how it was run: as §1
[3] = tested on: Meyerozyma guilliermondii; assay: Antifungal activity against Candida guilliermondii after 24 hrs by broth microdilution method; type: functional; how it was run: as §1
[4] = Antifungal activity against Candida apicola after 24 hrs by broth microdilution method; type: functional; how it was run: as §1
Aspergillus fumigatus = assay: Antifungal activity against Aspergillus fumigatus AF-294 after 48 hrs by broth microdilution method; conditions: AF-294, 48 h
[5] = Cytotoxicity against human HepG2 cells after 24 hrs by neutral red cell viability assay; type: cell-based
How it was run: (§2)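 Neutral red viability assay on HepG2 human hepatoma cells at defined compound concentrations, exposure 24, 48 or 72 h. CC-50 was calculated from the viability data.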

[6] = Cytotoxicity against human HepG2 cells after 48 hrs by neutral red cell viability assay; type: cell-based; how it was run: as §2
[7] = Cytotoxicity against human HepG2 cells after 72 hrs by neutral red cell viability assay; type: cell-based; how it was run: as §2
[8] = Ratio of CC50 for human HepG2 cells to MIC50 for antifungal activity; type: functional
HepG2 = assay: Cytotoxicity against human HepG2 cells by MTT assay; type: cell-based
How it was run: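 MTT viability assay at defined compound concentrations in human hepatoma cell lines HepG2 and Huh7.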

Huh-7 = assay: Cytotoxicity against human HuH7 cells by MTT assay; type: cell-based

With `OC(Cn1cncn1)(Cn1cncn1)c1ccc(F)cc1F` [FLUCONAZOLE] the MIC50 (Cryptococcus neoformans [1]) was greater than 64 µg/mL, the MIC50 (Cryptococcus neoformans [2]) was greater than 64 µg/mL and the MIC50 (Candida albicans) was 0.2 µg/mL (≈ 0.653 µM). The MIC50 (Nakaseomyces glabratus) was 3.2 µg/mL (≈ 10.4 µM), the MIC50 (Candida tropicalis) was 16 µg/mL (≈ 52.2 µM) and the MIC50 (Candida parapsilosis) was 0.4 µg/mL (≈ 1.31 µM). For the same molecule, the MIC50 (Clavispora lusitaniae) was 3.2 µg/mL (≈ 10.4 µM), the MIC50 [3] was 6.4 µg/mL (≈ 20.9 µM) and the MIC50 [4] was 0.2 µg/mL (≈ 0.653 µM). For the same molecule, the MIC50 (Aspergillus fumigatus) was 16 µg/mL (≈ 52.2 µM).
With `CCN(Cc1ccccc1)C(=O)Cn1sc2ccccc2c1=O` the MIC50 (Candida albicans) was 6.4 µg/mL (≈ 19.6 µM).
`CN(C(=O)Cn1sc2ccccc2c1=O)c1ccccc1` showed an MIC50 (Candida albicans) greater than 50 µg/mL.
Work on `O=C(Cn1sc2ccccc2c1=O)Nc1nccs1` yielded an MIC50 (Candida albicans) greater than 50 µg/mL.
`COC(=O)c1cccc(NC(=O)Cn2sc3ccccc3c2=O)c1` gave an MIC50 (Candida albicans) of 12.5 µg/mL (≈ 36.5 µM).
`CN(Cc1ccccc1)C(=O)Cn1sc2ccccc2c1=O` gave an MIC50 (Cryptococcus neoformans [1]) of 1.6 µg/mL (≈ 5.12 µM), an MIC50 (Cryptococcus neoformans [2]) of 1.6 µg/mL (≈ 5.12 µM) and a CC50 at 24 h [5] of 62.2 µg/mL (≈ 199 µM). The CC50 at 48 h [6] was 25.7 µg/mL (≈ 82.3 µM), the CC50 at 72 h [7] was 23.2 µg/mL (≈ 74.3 µM) and the Ratio [8] was 15. The Activity (HepG2) was “Toxic”, the Activity (Huh-7) was “Toxic” and the MIC50 (Candida albicans) was 1.6 µg/mL (≈ 5.12 µM). For the same molecule, the MIC50 (Nakaseomyces glabratus) was 1.6 µg/mL (≈ 5.12 µM), the MIC50 (Candida tropicalis) was 1.6 µg/mL (≈ 5.12 µM) and the MIC50 (Candida parapsilosis) was 1.6 µg/mL (≈ 5.12 µM). It also gave an MIC50 (Clavispora lusitaniae) of 1.6 µg/mL (≈ 5.12 µM), an MIC50 [3] of 1.6 µg/mL (≈ 5.12 µM) and an MIC50 [4] of 1.6 µg/mL (≈ 5.12 µM). The MIC50 (Aspergillus fumigatus) was 12.5 µg/mL (≈ 40 µM).
With `O=C(Cn1sc2ccccc2c1=O)NCCN1CCOCC1` the MIC50 (Candida albicans) was greater than 50 µg/mL.
Molecule `CCN(CC)C(=O)Cn1sc2ccccc2c1=O` has an MIC50 (Candida albicans) greater than 50 µg/mL.
In the case of `COC(=O)c1ccccc1NC(=O)Cn1sc2ccccc2c1=O`, the MIC50 (Candida albicans) is reported as 6.4 µg/mL (≈ 18.7 µM).
Work on `COc1cccc(CNC(=O)Cn2sc3ccccc3c2=O)c1` yielded an MIC50 (Candida albicans) of 3.2 µg/mL (≈ 9.74 µM).
In the case of `CC(C(=O)NCc1ccccc1)n1sc2ccccc2c1=O` (racemic), the MIC50 (Candida albicans) is reported as greater than 50 µg/mL.
With `CC(C(=O)N(C)Cc1ccccc1)n1sc2ccccc2c1=O` (racemic) the MIC50 (Candida albicans) was 25 µg/mL (≈ 76.6 µM).
Molecule `O=C(Cn1sc2ccccc2c1=O)NCc1ccccc1` has an MIC50 (Candida albicans) of 3.2 µg/mL (≈ 10.7 µM).
For `C[C@@H](NC(=O)Cn1sc2ccccc2c1=O)c1ccccc1`, the MIC50 (Candida albicans) was 6.4 µg/mL (≈ 20.5 µM).
Molecule `COc1ccc(CNC(=O)Cn2sc3ccccc3c2=O)cc1` has an MIC50 (Candida albicans) of 3.2 µg/mL (≈ 9.74 µM).
In the case of `O=C(Cn1sc2ccccc2c1=O)NCc1ccc(F)cc1`, the MIC50 (Candida albicans) is reported as 1.6 µg/mL (≈ 5.06 µM).
With `O=C(Cn1sc2ccccc2c1=O)NC12CC3CC(CC(C3)C1)C2` the MIC50 (Candida albicans) was 3.2 µg/mL (≈ 9.34 µM).
Work on `O=C(Cn1sc2ccccc2c1=O)NCCc1ccccc1` yielded an MIC50 (Candida albicans) greater than 50 µg/mL.
With `C[C@H](NC(=O)Cn1sc2ccccc2c1=O)c1ccccc1` the MIC50 (Candida albicans) was 6.4 µg/mL (≈ 20.5 µM).
In the case of `O=C(Cn1sc2ccccc2c1=O)Nc1ccccc1`, the MIC50 (Candida albicans) is reported as 6.4 µg/mL (≈ 22.5 µM).
